In this test the target is Neuraminidase (Influenza A virus, UniProt B4URF0). Put plainly: Inhibition of Influenza A virus type A H3N2 neuraminidase. A digest of the protocol:
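NA was taken from influenza A virus strains Yuefang 72-243 A and Jifang 90-15 A and prepared by the Laver method. The enzyme in 33 mmol/L MES (pH 3.5) was mixed with 4 mmol/L CaCl₂ and 20 µmol/L MUNANA (added solutions) and incubated for 10 min at 37 °C. The reaction was stopped with 14 mmol/L NaOH in 83% ethanol. Fluorescence was read at 360/450 nm with substrate blanks subtracted. IC50 came from percent inhibition versus concentration, with each point run in duplicate.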

Consider 24 molecules from ChEMBL document CHEMBL1147173, “Design, synthesis, inhibitory activity, and SAR studies of pyrrolidine derivatives as neuraminidase inhibitors” (Bioorg Med Chem, 2007).

Where a SMILES comes first, the peptide text is derived from it. [ ]: non-standard residue; d: D form. The star is where a group is joined. Hyp = O=C(O)[C@@H]1C[C@@H](O)CN1; Boc = CC(C)(C)OC(=O)*; NHOH = ON*

Neuraminidase, sequence (B4URF0 whole entry): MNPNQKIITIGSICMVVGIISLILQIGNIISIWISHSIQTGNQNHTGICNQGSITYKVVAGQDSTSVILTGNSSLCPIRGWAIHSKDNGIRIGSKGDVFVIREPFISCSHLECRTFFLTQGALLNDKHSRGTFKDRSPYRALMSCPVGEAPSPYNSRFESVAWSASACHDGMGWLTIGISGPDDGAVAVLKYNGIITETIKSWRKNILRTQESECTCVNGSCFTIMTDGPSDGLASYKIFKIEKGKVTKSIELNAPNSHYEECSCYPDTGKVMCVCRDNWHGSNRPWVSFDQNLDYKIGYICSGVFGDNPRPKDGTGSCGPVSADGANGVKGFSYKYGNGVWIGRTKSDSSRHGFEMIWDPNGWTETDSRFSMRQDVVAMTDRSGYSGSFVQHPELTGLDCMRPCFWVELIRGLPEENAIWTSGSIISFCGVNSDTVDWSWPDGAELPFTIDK

Take `CSCC[C@H](NC(=O)OC(C)(C)C)C(=O)N1C[C@@H](N)C[C@H]1C(=O)O`: the IC50 is 1.56 µM (read-out: IC50) and 4.37 µM (read-out: Log IC50 (converted)).
On the same counts, the results for `CC(C)(C)OC(=O)N[C@@H](Cc1ccccc1)C(=O)N1C[C@H](O)C[C@H]1C(=O)NO` (Boc-Phe-[Hyp]-{NHOH}) are 4.27 µM and 11 µM.
In the case of `CC(C)[C@H](NC(=O)OC(C)(C)C)C(=O)N1C[C@H](O)C[C@H]1C(=O)NO` (Boc-Val-[Hyp]-{NHOH}), the IC50 runs as follows: (read-out: IC50) 6.09 µM; (read-out: Log IC50 (converted)) 17.8 µM.
Consider `CC(C)C[C@H](NC(=O)OC(C)(C)C)C(=O)N1C[C@H](O)C[C@H]1C(=O)NO` (Boc-Leu-[Hyp]-{NHOH}), for which the IC50 is 3.87 µM (read-out: IC50) and 11 µM (read-out: Log IC50 (converted)).
On the same counts, the results for `CC(=O)N1C[C@H](O)C[C@@H]1C(=O)O` are 48.7 µM and 282 µM.
For `CC(C)C[C@H](NC(=O)OC(C)(C)C)C(=O)N1C[C@H](O)C[C@H]1C(=O)O` (Boc-Leu-[Hyp]-OH), the IC50 was 11.5 µM (read-out: IC50) and 33.9 µM (read-out: Log IC50 (converted)).
For `C[C@H](NC(=O)OC(C)(C)C)C(=O)N1C[C@@H](N)C[C@H]1C(=O)NO`, in that order: 12.6 µM and 40.7 µM.
For `CC(C)C[C@H](NC(=O)OC(C)(C)C)C(=O)N1C[C@@H](N)C[C@H]1C(=O)NO`, in that order: 6.13 µM and 17.4 µM.
With `CC[C@H](C)[C@H](NC(=O)OC(C)(C)C)C(=O)N1C[C@@H](N)C[C@H]1C(=O)O`, the IC50 by setting is: (read-out: IC50) 2.71 µM; (read-out: Log IC50 (converted)) 7.94 µM.
Turning to `CC[C@H](C)[C@H](NC(=O)OC(C)(C)C)C(=O)N1C[C@@H](N)C[C@H]1C(=O)NO`, the IC50 by setting is: (read-out: IC50) 2.1 µM; (read-out: Log IC50 (converted)) 5.89 µM.
For `CC(C)(C)OC(=O)N[C@@H](Cc1ccccc1)C(=O)N1C[C@@H](N)C[C@H]1C(=O)O`, in that order: 2.4 µM and 6.46 µM.
On the same counts, the results for `C[C@H](NC(=O)OC(C)(C)C)C(=O)N1C[C@@H](N)C[C@H]1C(=O)O` are 15.8 µM and 53.7 µM.
For the molecule `O=C(NO)[C@@H]1C[C@@H](O)CN1C(=O)Cc1ccccc1Nc1c(Cl)cccc1Cl`, the IC50 by setting is: (read-out: IC50) 8.54 µM; (read-out: Log IC50 (converted)) 20 µM.
On the same counts, the results for `O=C(O)[C@@H]1C[C@@H](O)CN1C(=O)Cc1ccccc1Nc1c(Cl)cccc1Cl` are 19.8 µM and 49 µM.
In the case of `COC(=O)[C@@H]1C[C@H](N)CN1C(=O)[C@H](C)NC(=O)OC(C)(C)C`, the IC50 was 83.7 µM (read-out: IC50) and 269 µM (read-out: Log IC50 (converted)).
For `CC(C)[C@H](NC(=O)OC(C)(C)C)C(=O)N1C[C@@H](N)C[C@H]1C(=O)O`, in that order: 4.29 µM and 13.2 µM.
On to `N[C@H]1C[C@@H](C(=O)NO)N(C(=O)Cc2ccccc2Nc2c(Cl)cccc2Cl)C1`, for which the IC50 was 3.57 µM (read-out: IC50) and 8.51 µM (read-out: Log IC50 (converted)).
On the same counts, the results for `CC(C)(C)OC(=O)N[C@@H](Cc1ccccc1)C(=O)N1C[C@@H](N)C[C@H]1C(=O)NO` are 4.17 µM and 10.7 µM.
Consider `CC(C)[C@H](NC(=O)OC(C)(C)C)C(=O)N1C[C@H](O)C[C@H]1C(=O)O` (Boc-Val-[Hyp]-OH), for which the IC50 (read-out: IC50) was 4.63 µM and the IC50 (read-out: Log IC50 (converted)) is 14.1 µM.
For `N[C@H]1C[C@@H](C(=O)O)N(C(=O)Cc2ccccc2Nc2c(Cl)cccc2Cl)C1`, in that order: 16.2 µM and 39.8 µM.
On the same counts, the results for `CC[C@H](C)[C@H](NC(=O)OC(C)(C)C)C(=O)N1C[C@H](O)C[C@H]1C(=O)NO` (Boc-Ile-[Hyp]-{NHOH}) are 2.15 µM and 6.03 µM.
Take `COC(=O)[C@@H]1C[C@@H](O)CN1C(=O)[C@H](C)NC(=O)OC(C)(C)C` (Boc-Ala-[Hyp]-OMe): the IC50 is 90.8 µM (read-out: IC50) and 288 µM (read-out: Log IC50 (converted)).
For the molecule `CC(C)(C)OC(=O)N[C@@H](Cc1ccccc1)C(=O)N1C[C@H](O)C[C@H]1C(=O)O` (Boc-Phe-[Hyp]-OH), the IC50 is 2.85 µM (read-out: IC50) and 7.59 µM (read-out: Log IC50 (converted)).
For `COC(=O)[C@@H]1C[C@@H](N)CN1C(=O)[C@@H](N)CC(C)C`, in that order: 48 µM and 191 µM.

In general, IC50 refers to the concentration at which inhibition is half-maximal.
